For experiment [1], the system named is Human adenovirus D37. In words: Inhibition of [35S]labeled Human adenovirus type 37 virions binding to human corneal epithelial cells by liquid scintillation counting. Type of experiment: functional, organism-based. Particulars: Cornea, Epithelial cell. Summed up: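 ³⁵S-labeled Ad37 virions preincubated with ligand before being added to HCE cells. After incubation, unbound virions washed away and cell-associated radioactivity measured. Each run used a duplicate dilution series (2, 4, 8 and 16 mM), averaged from duplicates. Experiment repeated three times; large variation allowed only a rough activity estimate.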

The subject of experiment [2] is Human adenovirus D37. Description: Antiviral activity against Human adenovirus type 37 virions assessed as inhibition of viral infection in human corneal epithelial cells preincubated for 1 hr. The class given is functional, organism-based. The note with it: Cornea, Epithelial cell. Summed up:
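Unlabeled Ad37 virions preincubated with a dilution series of ligand, then incubated with HCE cells. Unbound virions washed off; cell-associated virions allowed to infect. Infected cells stained with rabbit polyclonal anti-Ad37 serum and FITC-conjugated swine anti-rabbit IgG, then counted as fluorescent focus units under an immunofluorescence microscope. Duplicates within one experiment; experiment repeated twice.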

Activity calls are given as the source filed them. The rule behind the calls is not given here.

For the molecule `O=C(CO)N[C@H]1[C@H]([C@H](O)[C@H](O)CO)O[C@](O)(C(=O)O)C[C@@H]1O`, the result in the experiment with Human adenovirus D37 [1] was inactive. For `CC(=O)N[C@H]1[C@H]([C@@H](O)[C@@H](O)CO)O[C@@](O)(C(=O)O)C[C@@H]1O`, the Activity result in the experiment on Human adenovirus D37 [2] is “Dose-dependent effect”. Besides, in the experiment with Human adenovirus D37 [1], the result was Active. Taken in the same sequence, the figures for `CCC(=O)N[C@H]1[C@H]([C@H](O)[C@H](O)CO)O[C@](OC)(C(=O)O)C[C@@H]1O` were “Dose-dependent effect” and “Active”. Taken in the same sequence, the figures for `COC(=O)N[C@H]1[C@H]([C@H](O)[C@H](O)CO)O[C@](OC)(C(=O)O)C[C@@H]1O` were “Dose-dependent effect” and “Active”. For the molecule `CO[C@@]1(C(=O)O)C[C@H](O)[C@@H](NC(=O)OC(C)(C)C)[C@H]([C@H](O)[C@H](O)CO)O1`, in the experiment with Human adenovirus D37 [1], the result was inactive.

`CCCC(=O)N[C@H]1[C@H]([C@H](O)[C@H](O)CO)O[C@](OC)(C(=O)O)C[C@@H]1O`: the result in the experiment on Human adenovirus D37 [2] and with Human adenovirus D37 [1] was inactive.

Turning to `CNC(=O)N[C@H]1[C@H]([C@H](O)[C@H](O)CO)O[C@](OC)(C(=O)O)C[C@@H]1O`, in the experiment on Human adenovirus D37 [1], the result was inactive. Take `CCCCC(=O)N[C@H]1[C@H]([C@H](O)[C@H](O)CO)O[C@](OC)(C(=O)O)C[C@@H]1O`: the outcome in the experiment on Human adenovirus D37 [1] was inactive.

`CO[C@@]1(C(=O)O)C[C@H](O)[C@@H](NC(=O)c2ccccc2)[C@H]([C@H](O)[C@H](O)CO)O1`: in the experiment on Human adenovirus D37 [2], the outcome was inactive. Besides, in the experiment with Human adenovirus D37 [1], the outcome was Active. As for `CO[C@@]1(C(=O)O)C[C@H](O)[C@@H](NC(=O)C(C)C)[C@H]([C@H](O)[C@H](O)CO)O1`, the result in the experiment on Human adenovirus D37 [2] and in the experiment on Human adenovirus D37 [1] was inactive.

The values above are taken from ChEMBL document CHEMBL1136953, “Design, synthesis, and evaluation of N-acyl modified sialic acids as inhibitors of adenoviruses causing epidemic keratoconjunctivitis” (J Med Chem, 2009).
